Assay results gathered from unrelated publications.
Compare with care: the assays were run in different laboratories. Converted amounts (≈) assume the structure as drawn.
Organism: Staphylococcus epidermidis

| SMILES | observed | method | strain | concentration | time | quantity | value |
| --- | --- | --- | --- | --- | --- | --- | --- |
| O=C1NC(=S)N/C1=C\c1ccc(-c2ccc(N(c3ccccc3)c3ccccc3)cc2)cc1 | microbial growth | broth dilution | ATCC12228 |  |  | MIC | > 1000 µg/mL |
| COc1cccc(OC)c1C(=O)N[C@@H]1C(=O)N2[C@@H]1SC(C)(C)[C@@H]2C(=O)O | microbial growth | broth dilution | 12228 |  |  | MIC | 3.13 µM |
| C/C(=C\c1ccc(O)cc1)C(=O)Nc1ccc(C(=O)N[C@@H](CC(N)=O)C(=O)Nc2ccc(C(=O)Nc3ccc(C(=O)Nc4ccc(C(=O)O)cc4)c(O)c3OC(C)C)cc2)cc1 | microbial growth |  | DSM28765 |  |  | MIC | 0.25 µg/mL |
| Cc1c(NC(=O)CC2=NC(=O)CS2)c(=O)n(-c2ccccc2)n1C | microbial killing | broth dilution |  |  |  | MBC | 1 µg/mL (≈ 2.9 µM) |
| O=C(O)CN1C(=O)/C(=C/c2c3ccccc3c(-c3ccc(N(c4ccccc4)c4ccccc4)cc3)c3ccccc23)SC1=S | microbial killing | broth dilution | ATCC12228 |  |  | MBC | > 1000 µg/mL |
| O=[N+]([O-])c1ccc2c(N=Nc3c(O)ccc4ccccc34)c(O)cc(S(=O)(=O)O)c2c1 | microbial growth | broth dilution |  |  | 24 h | MIC50 | 250 µM (≈ 110 µg/mL) |
| CC1(C)S[C@@H]2[C@H](NC(=O)[C@H](N)c3ccccc3)C(=O)N2[C@H]1C(=O)O | microbial growth | agar dilution | ATCC12228 | 26.93 µM |  | inhibition | 100% |
| O=C1NC(=S)S/C1=C\c1ccc(-c2ccc(N(c3ccccc3)c3ccccc3)cc2)c2ccccc12 | microbial killing | broth dilution | ATCC12228 |  |  | MBC | > 1000 µg/mL |
| CC(C)Oc1c(NC(=O)c2ccc(NC(=O)[C@H](CC(N)=O)NC(=O)c3ccc(NC(=O)c4ccc(C#N)cc4)cc3)cc2)ccc(C(=O)Nc2ccc(C(=O)O)cc2)c1O | microbial growth |  | DSM28765 |  |  | MIC | ≤ 0.03 µg/mL |
| O=[N+]([O-])c1ccc2c(N=Nc3ccc4ccccc4c3O)c(O)cc(S(=O)(=O)O)c2c1 | microbial growth | broth dilution |  |  | 24 h | MIC50 | 31 µM (≈ 13.6 µg/mL) |
| N#CC(=Cc1cn(-c2ccccc2)nc1-c1ccccc1)C1=NC(=O)CS1 | microbial killing | broth dilution |  |  |  | MBC | 0.5 µg/mL (≈ 1.35 µM) |
| C/C(=C\c1ccc(C#N)cc1)C(=O)Nc1ccc(C(=O)N[C@@H](CC(N)=O)C(=O)Nc2ccc(C(=O)Nc3ccc(C(=O)Nc4ccc(C(=O)O)cc4)c(O)c3OC(C)C)cc2)cc1 | microbial growth |  | DSM28765 |  |  | MIC | ≤ 0.03 µg/mL |
| O=C(O)CN1C(=O)/C(=C/c2ccc(-c3ccc(N(c4ccccc4)c4ccccc4)cc3)c3ccccc23)NC1=S | microbial growth | broth dilution | ATCC12228 |  |  | MIC | > 1000 µg/mL |
